SKN-1 inh = blocks SKN-1 activity in C. elegans; actives 0.49% (n = 360,000); AID 624304; inhibition, % at 21.8 µM; C. elegans VP596 Pgst-4::GFP/RFP ratio, acrylamide-induced, 24 h;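 active means interference check ratio from 0.5 to 1.5 plus GFP to RFP signal ratio inhibition reaching or exceeding a fixed threshold, cut at about 30% in these data, passing the limit was not always enough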
DDE Tn6 FP inh = disrupts Tn6 cyclic peptide binding to fibrin D-Dimer-E complex. P02675. Fibrin DD(E) TRITC-Tn6 fluorescence polarization displacement. inhibition, % at 8.3 µM. actives 0.21% (n = 370,000). AID 720509;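 active means inhibition above a per-campaign cutoff: mean of compounds within control limits plus 3 SD, cut at about 15% in these data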
Target sequence (P02675 whole entry, looked up): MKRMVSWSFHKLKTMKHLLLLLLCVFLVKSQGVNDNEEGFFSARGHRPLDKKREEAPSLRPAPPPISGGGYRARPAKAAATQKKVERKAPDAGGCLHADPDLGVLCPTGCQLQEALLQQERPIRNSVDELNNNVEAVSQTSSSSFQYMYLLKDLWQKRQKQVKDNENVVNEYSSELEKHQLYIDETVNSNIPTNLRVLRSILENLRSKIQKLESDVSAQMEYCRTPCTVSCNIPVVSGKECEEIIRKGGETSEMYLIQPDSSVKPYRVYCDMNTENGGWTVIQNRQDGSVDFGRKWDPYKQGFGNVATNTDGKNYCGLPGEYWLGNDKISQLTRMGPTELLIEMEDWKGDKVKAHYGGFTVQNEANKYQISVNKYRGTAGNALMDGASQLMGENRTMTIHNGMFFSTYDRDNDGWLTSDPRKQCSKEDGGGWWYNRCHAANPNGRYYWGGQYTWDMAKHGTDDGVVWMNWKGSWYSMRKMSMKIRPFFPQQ
DDE Tn7 FP inh = disrupts Tn7 cyclic peptide binding to fibrin D-Dimer-E complex. P02675. inhibition, % at 8.3 µM. actives 0.13% (n = 370,000). FP displacement of FITC-Tn7 peptide from fibrin DD(E); 0% = median of compound wells per plate. AID 720508;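 active means inhibition above the mean of compounds falling within the control limits plus 3 SD of them, cut at about 14% in these data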
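Assay system: Fibrin-DD(E) protein isolated from polymerized human fibrin clots; read-out basis: percent inhibition; medium: Tris/NaCl/CaCl2 buffer, pH 7.8; signal: FP measurement; incubation: 10 min plus 3 h, room temperature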
MT1-MMP act inh = inhibitors of human MT1-MMP activation; HT1080 RFP-PRO-GFP cells, GFP/RFP ratio fluorescence, overnight; percent of plate control window, DMSO zero; actives 0.061% (n = 360,000); P50281; GFP/RFP ratio change, % at 20 µM; AID 651647;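 active means GFP/RFP ratio change of at least 30% with cell ATP level not reduced by more than half and red fluorescence within 50% of control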
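Assay system: HT1080 cells carrying an RFP-PRO-GFP reporter | Dosing: Single dose of 20 µM compound, 1% DMSO final | Incubation: Cells overnight before dosing, compound overnight, 37 °C, 5% CO2 | Evaluation: GFP/RFP fluorescence ratio | Control set: DMSO and RFP-L50D-GFP cell wells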
DDE Tn6 FP ctr = counter-screen hit for Tn6 peptide-fibrin DD(E) binding disruption. shares compounds with DDE Tn6 FP inh. TRITC-Tn6 fluorescence polarization displacement; 0% = median of compound wells, not DMSO. inhibition, % at 8.3 µM. actives 2% (n = 680). AID 720621;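 active means inhibition above the mean of test compounds lying between the control limits plus 3 SD of those, cut at about 14% in these data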
DDE Tn6 confirm = DD(E)-Tn6 binding inhibition, FP confirmation | shares compounds with DDE Tn6 FP inh | FP displacement of TRITC-Tn6 peptide from DD(E); 0% = per-plate median of test wells | inhibition, % at 8.3 µM | actives 10% (n = 680);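 active means inhibition above the mean of compounds lying within the control limits plus 3 SD, cut at about 16% in these data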
Of the large screens only hits and unclear results are named; the others gave an inactive call (follow-up assays come after a bar, where shown). The list is not random: actives were taken first. Their share in the collection is about 0.84%.

O=C([C@H]1O[C@@H](n2ccc(=O)[nH]c2=O)[C@H](O)[C@@H]1O)N1CCSC1	none
COc1ccc(C(=O)NCc2nnc(SCC(=O)Nc3cc(OC)ccc3OC)o2)cc1	DDE Tn6 FP inh 15 | DDE Tn6 FP ctr inactive | DDE Tn6 confirm inactive
CCCCc1cc(=O)oc2c(CN(C)C)c(O)ccc12	DDE Tn6 FP inh 16 (no result: MT1-MMP act inh) | DDE Tn6 FP ctr inactive | DDE Tn6 confirm inactive
COc1ccc(NS(=O)(=O)c2ccc3c(c2)n(C)c(=O)n3C)cc1	SKN-1 inh 36.8
CC(C)NC(=O)COc1ccc(S(=O)(=O)N(C)Cc2ccccc2)cc1	none
Cc1cc2c(cc1S(=O)(=O)N1CCN(c3cccc(C)c3C)CC1)OCCN2C	DDE Tn6 FP inh 131 | DDE Tn6 FP ctr inactive | DDE Tn6 confirm 67
CCOCC(=O)Nc1cccc(NC(C)=O)c1	none
Cc1nc(Cl)c2c(n1)N(CC(N)=O)C(=O)CO2	none
CCN(CC)c1cccc(OCC(=O)N(C)CCC#N)c1	DDE Tn6 FP inh 88 | DDE Tn6 FP ctr inactive | DDE Tn6 confirm inactive
Cc1cc(N2CCOCC2)n2nc(C)c(-c3ccccc3)c2n1	none
COC(=O)C1=C(C(=O)OC)[C@@]2([C@H](Cc3ccc(C)cc3)Nc3ccccc3)C=C[C@@H]1O2	none (no result: SKN-1 inh, MT1-MMP act inh)
CC(C)c1ccc(OCCCN2CCC(C(O)(c3ccccc3)c3ccccc3)CC2)cc1	none (no result: SKN-1 inh, MT1-MMP act inh)
CCN(CC)c1ccc(/C=N/n2nnnc2N)c(O)c1	DDE Tn6 FP inh 18 | DDE Tn6 FP ctr inactive | DDE Tn6 confirm inactive
CCCN(C(=O)C1CCN(S(=O)(=O)c2ccc(OC)c(OC)c2)CC1)C1CCS(=O)(=O)C1 (stereo not given)	none
CCOC(=O)C1(C#N)Cc2ccccc2C1	none
CN(C)c1ccc(N=Nc2ccc(S(N)(=O)=O)cc2)cc1	none
CN1CC=C2C(C#N)=C(N)C(C#N)(C#N)[C@H](c3cccc(Cl)c3)C2C1 (stereo not given in full)	DDE Tn6 FP inh 18 | DDE Tn6 FP ctr inactive | DDE Tn6 confirm inactive
Nc1sccc1C(=O)c1ccccc1	DDE Tn6 FP inh 15 (no result: SKN-1 inh, MT1-MMP act inh) | DDE Tn6 FP ctr inactive | DDE Tn6 confirm inactive
OC[C@@H]1CN(Cc2ccco2)C[C@H](n2cnc3c(NCc4ccncc4)ncnc32)O1	none
COc1ccc2noc3c2c1C(=O)c1ccccc1-3	DDE Tn6 FP inh 52 | DDE Tn6 FP ctr 53 | DDE Tn6 confirm inactive
CCNC(=O)NC(=O)COC(=O)c1ccccc1SCC(=O)NC(=O)NCC	MT1-MMP act inh 35
CCOC(=O)C(=CNc1ccc(C)cc1C)C(=O)OCC	DDE Tn6 FP inh 15 | DDE Tn6 FP ctr inactive | DDE Tn6 confirm inactive
COC(=O)CCCC1=CC2=CC(=O)C(C)(OC(=O)CCc3ccccc3)C(=O)C2=CO1 (stereo not given)	SKN-1 inh 33 (no result: DDE Tn6 FP inh, DDE Tn7 FP inh)
CCn1c(=S)sc2c(=O)n(-c3ccccc3)c(=S)[nH]c21	DDE Tn6 FP inh 18 | DDE Tn6 FP ctr inactive | DDE Tn6 confirm inactive
O=C(O)c1cc(-c2ccc3ccccc3n2)nc2ccccc12	none
O=C(/C=C/c1cccs1)c1cc(Cl)ccc1O	none
COC(=O)C1=CC(=O)C=C(OC)[C@@]12Oc1cc(C)cc(OC)c1C2=O	none (no result: SKN-1 inh, MT1-MMP act inh)
Oc1ccc(N2CCN(C(=S)NCCc3ccccc3)CC2)cc1	DDE Tn6 FP inh 16 | DDE Tn6 FP ctr inactive | DDE Tn6 confirm inactive
COc1cccc(NC(=O)COC(=O)CCS(=O)(=O)c2ccc(C)cc2)c1	none
CN(C(=O)CSc1cc(Cl)ccc1Cl)C1CCS(=O)(=O)C1 (stereo not given)	none
O=C1NC[C@@H](c2ccccc2)OC(=O)[C@@H](Cc2ccc(F)cc2)CC/C=C/C[C@@H]1CC(=O)N(CCO)Cc1ccccc1	DDE Tn6 FP inh 16 | DDE Tn6 FP ctr inactive | DDE Tn6 confirm inactive
Oc1ccc(Cl)cc1N=Nc1ccccc1	none
COC(=O)c1[nH]c(C)c(/C(O)=C2\C(=O)C(=O)N(CCCN3CCOCC3)C2c2ccccn2)c1C (stereo not given)	SKN-1 inh 38.4
COC(=O)c1ccccc1-c1ccc(/C=N/NC(=O)c2cc3ccccc3o2)o1	none
Nc1ccc(N2CCOCC2)c(S(=O)(=O)Nc2ccccc2Cl)c1	DDE Tn6 FP inh 18 | DDE Tn6 FP ctr inactive | DDE Tn6 confirm inactive
Fc1ccc2nc(C3CCCCN3Cc3nc(CC4CC4)no3)[nH]c2c1 (stereo not given)	DDE Tn6 FP inh 16 (no result: MT1-MMP act inh) | DDE Tn6 FP ctr inactive | DDE Tn6 confirm inactive
O=C(OCc1cc([N+](=O)[O-])cc2c1OCOC2)c1ccccn1	DDE Tn6 FP inh 18 | DDE Tn6 FP ctr inactive | DDE Tn6 confirm inactive
COC(=O)[C@H](CC(C)C)N(CCc1cn(Cc2ccccc2)nn1)S(=O)(=O)c1ccccc1Br	none (no result: SKN-1 inh, MT1-MMP act inh)
Brc1ccc(-c2nnc3c4ccccc4nc(N4CCOCC4)n23)cc1	none
COC(=O)c1ccccc1-c1c2ccc(=N)cc-2oc2cc(N)ccc12	DDE Tn6 FP inh active | DDE Tn6 FP ctr 53 | DDE Tn6 confirm 93
COc1ccc2c(c1)CNC2CS(=O)(=O)NCc1ccc(F)cc1 (stereo not given)	none (no result: SKN-1 inh, MT1-MMP act inh)
Fc1ccc(-c2nnc(CSc3nnc(-c4cccs4)o3)o2)cc1	none
C=CCNc1nc(N2CCOCC2)nc(N2CCOCC2)n1	none
Cc1ccc(N2C(=N)/C(=C3/Nc4ccccc4S3)C(c3ccccc3)C2=O)cc1 (stereo not given)	none
CCOc1ccc(CCN2C(=S)N([C@@H](Cc3ccc(O)cc3)CN3CCC[C@@H]3CN3C(=S)NC[C@@H]3CC(C)C)C[C@@H]2Cc2ccc(O)cc2)cc1	DDE Tn6 FP inh 16 | DDE Tn6 FP ctr inactive | DDE Tn6 confirm inactive
C=C1CCN(c2ccc(C(=O)NCc3ccc(OC)cc3)cc2[N+](=O)[O-])CC1	DDE Tn6 FP inh 15 | DDE Tn6 FP ctr inactive | DDE Tn6 confirm inactive
Cc1oc(-c2ccccc2Cl)nc1CS(=O)CC(=O)NCc1ccc2c(c1)OCO2 (stereo not given)	none
C[C@H]1CN[C@H](CCO)/C1=C\c1ccccc1	none
CCCN1CCN(C(=O)Nc2ccc(OCC)cc2)CC1	DDE Tn6 FP inh 15 | DDE Tn6 FP ctr inactive | DDE Tn6 confirm inactive
COCCCNc1ncnc2c1sc1nc(-c3ccco3)c3c(c12)CC(C)(C)OC3	DDE Tn6 FP inh 18 | DDE Tn6 FP ctr inactive | DDE Tn6 confirm inactive

Compound activity from PubChem.
